Source: PubChem (several laboratories)
The full list was thinned out, with hits kept by preference.
NALP1 inh: NALP1 inhibition | S. cerevisiae NALP1/ASC/caspase-1 growth, X-gal OD620, 72 h | inhibition, % at 10 µM | hit rate 0.61% among 280,000 | AID 2071; in the data active = inhibition mostly above about 24%, no sharp cut-off; inactive = mostly below about 32%
T cruzi repl: T. cruzi replication inhibition; T. cruzi beta-gal in NIH3T3, luminescence, 90 h; inhibition, % (no concentration beside the values); AID 1885; hit rate 1.4% among 300,000;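 active = mean inhibition across valid replicates above about 55%, limit read from the data; inconclusive = mean below that limit but half or more replicates reach it; inactive = mean below it, under half of replicates reach it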;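 note: signal also drops with host cell toxicity which is not excluded here; higher percent means less beta-gal luminescence so fewer parasites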
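System: NIH/3T3 fibroblasts plus reporter T. cruzi. Medium: DMEM plus 2% FBS. Probe or stimulus: 5000 reporter trypomastigotes per well. Compound: single 50 nL compound addition per well in DMSO. Incubation: co-culture of at least 90 h after 3 h attachment. Detection: GalScreen β-gal luminescence, detergent lysis, 60 min. Evaluation: parasite load inhibition, %.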
Calb FLC: affects C. albicans growth with fluconazole; C. albicans CaCi-2 + fluconazole, Alamar Blue growth, 48 h; growth inhibition, % (no concentration beside the values); hit rate 0.57% among 300,000;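 active = growth inhibition above about 58% in most replicates, limit read from the data, passing the limit was not always enough; inconclusive = exactly half the replicates above a set limit; inactive = most replicates below a set limit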;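 note: all wells also contain fluconazole at 8 µg/ml as a sub-toxic cotreatment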
NLRP3 yeast inh: inhibitors of NALP3 inflammasome in yeast; Yeast reconstituted NLRP3/ASC/caspase-1, beta-gal luminescence, 24 h; hit rate 0.39% among 330,000; inhibition, % at 10 µM;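 active = inhibition of 50% or more; inactive = inhibition below 50%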
PolyA inhibitor: yeast polyadenylation inhibition; hit rate 0.02% among 300,000; S. cerevisiae SKY197-pL101 polyadenylation reporter, beta-gal luminescence; efflux-impaired pdr1/pdr3 knockout yeast; score 100 = 6 SD above DMSO; activity score, % at 12 µM;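 active = lowest replicate activity score at least 50, where 100 means six control SD above control mean; inconclusive = lowest score under 50 but half or more replicates reach 50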;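 note: yeast exposed to compound for 9 h at 30 °C; higher score means more reporter readthrough which indicates perturbed polyadenylation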
Lmaj promast: inhibitors of Leishmania major promastigote growth; AID 1063; Leishmania major promastigotes, resazurin fluorescence viability; hit rate 9% among 200,000; inhibition, % at 10 µM; in the data active = inhibition above about 50%;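 note: promastigotes grown with compound for 44 hours at 28 °C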
Of the large screens only hits and unclear results are named; the others gave an inactive call.

CC1Cc2ccccc2N1S(=O)(=O)c1cccs1 (configuration not stated)	Lmaj promast 90
COc1ccc(CN2CCN(C(=O)c3c(-c4ccccc4)noc3C)CC2)cc1F	none (no result: NALP1 inh, T cruzi repl, Calb FLC, PolyA inhibitor, Lmaj promast)
COc1ccc(N2CCN(c3cnc4ccccc4n3)CC2)cc1	none
CC1CCCC(NC(=O)C2N(CCCN3CCCC3)C(=O)C3C(C(=O)Nc4cccc(Cl)c4)C4C=CC32O4)C1C (configuration not stated)	none (no result: Lmaj promast)
CCCc1nc2ccc(NC(=O)c3cccs3)cc2c(=O)n1Cc1ccccc1Cl	Lmaj promast 50.0
COc1ccc(-c2cnc3n2CCCCC3)cc1	none (no result: NALP1 inh, Lmaj promast)
COc1ccccc1C(=O)NC(=S)NNC(=O)c1sc2ccccc2c1Cl	Lmaj promast 90
Cc1ccc(-c2nn(C)c(=O)c3ccccc23)cc1S(=O)(=O)NCCN1CCOCC1	Lmaj promast 64.8
COC(=O)c1c(NC(=O)c2ccccc2[N+](=O)[O-])sc2c1CC(C)(C)NC2(C)C	Lmaj promast 95.9
Cc1cc(N2CCN(C)CC2)nc2ccc(NC(=O)CCC(=O)NCCC3=CCCCC3)cc12	Lmaj promast 100.2 (no result: NALP1 inh, T cruzi repl, Calb FLC, PolyA inhibitor)
c1ccc(Cn2c[n+](Cc3ccccc3)cn2)cc1	none (no result: Lmaj promast)
Fc1ccccc1/C=N/Nc1ncnc2nc[nH]c12	Lmaj promast 52
Cc1ccc(NC(=O)CN2CCN(C(=O)c3ccco3)CC2)cc1	none (no result: Lmaj promast)
C=CC12C=CC=CN1C(C(=O)OC)=C(C(=O)OC)C(C(=O)OC)=C2C(=O)OC (configuration not stated)	none
Cc1nn(-c2ccccc2)c(Cl)c1/C=N/NC(=O)CNc1n[nH]c(=O)[nH]c1=O	none
O=[N+]([O-])C(=C1SCCS1)C(=C(Cl)Cl)N1CCCCC1	none
Cc1c(N2C(=O)CSC2c2ccccc2)c(=O)n(-c2ccccc2)n1C (configuration not stated)	none (no result: Lmaj promast)
O=C1/C(=C/c2ccncc2)Oc2cc(OS(=O)(=O)c3ccccc3)ccc21	none (no result: Lmaj promast)
COc1ccccc1-n1c(SCC(=O)c2ccc(O)cc2O)nc2cc([N+](=O)[O-])ccc21	Lmaj promast 51.4
O=C(NC(Cc1ccccc1)C(=O)NCc1ccccn1)c1ccco1 (configuration not stated)	Calb FLC 103
CCOC(=O)c1cc(-c2ccccc2)sc1NC(=O)COC(=O)c1ccc(Cl)c(S(N)(=O)=O)c1	Lmaj promast 91
CCOc1ccc(Oc2cc(NC(=O)c3ccco3)cc([N+](=O)[O-])c2)cc1	none (no result: T cruzi repl, Calb FLC, NLRP3 yeast inh, PolyA inhibitor)
COc1ccc(-c2csc(Nc3ccccc3)n2)cc1	none
O=C(CCNc1cccc(Cl)c1)c1ccco1	Lmaj promast 83
COc1ccc(F)cc1C(=O)C1CCCN(Cc2cn(C)c3ccccc23)C1 (configuration not stated)	Lmaj promast 89.6
O=C1NC(=O)C(c2cn(-c3ccccc3)nc2-c2ccc(F)cc2)N1 (configuration not stated)	none
CCOc1ccc(-n2cc(C(=O)Nc3cccc(Cl)c3)c3cc(OC)c(OC)cc3c2=O)cc1	T cruzi repl 64.4
Cc1ccccc1C(=O)NNC(=S)NC(=O)c1ccccc1	Calb FLC 98
C=CCC[C@@H](Cc1ccc(F)cc1)C(=O)OC[C@@H](Cc1c[nH]c2ccccc12)NC(=O)[C@H](CC=C)CC(=O)N[C@H](CO)Cc1ccccc1	none (no result: NALP1 inh, T cruzi repl, Calb FLC, PolyA inhibitor, Lmaj promast)
N#Cc1ccc(C(=O)CN2CCN(c3ccccc3)CC2)cc1	none (no result: Lmaj promast)
Cc1ccc(NC(=O)Nc2ccc3c(c2)CCC3)cc1	NALP1 inh 38 (no result: Lmaj promast)
O=C(NCc1ccccn1)c1cc(-c2ccccc2Cl)nc2ccccc12	Lmaj promast 87
CCN(CC)CCn1c(NCc2nc3ccccc3n2Cc2ccccc2)nc2ccccc21	Lmaj promast 100.1
CC1=NN(c2ccc(Cl)cc2)C(=O)/C1=C\c1cccn1-c1ccc(S(N)(=O)=O)cc1	Lmaj promast 50.4
CCCNCC(O)COc1ccccc1C(=O)CCc1ccccc1 (configuration not stated)	none (no result: NALP1 inh, Calb FLC)
O=S(=O)(c1ccccc1F)N(Cc1ccco1)Cc1nnc(-c2ccccc2Br)o1	Lmaj promast 65 (no result: T cruzi repl, NLRP3 yeast inh, PolyA inhibitor)
NC(=O)c1ccsc1NC(=O)COC(=O)c1cc(Cl)ccc1O	none (no result: NALP1 inh, Calb FLC, Lmaj promast)
Cn1cccc1C1CCCN1CC(=O)Nc1c(Cl)cc(Cl)cc1Cl (configuration not stated)	none (no result: NALP1 inh, T cruzi repl, Calb FLC, PolyA inhibitor, Lmaj promast)
CC(C)(O)C#Cc1ccc(C(=O)N2CCCC(CNS(=O)(=O)c3cccs3)C2)o1 (configuration not stated)	none (no result: Lmaj promast)
Cc1ccc(C(=O)CSc2nnnn2C(C)C)c(C)c1	none
COc1ccc(-c2c(C)nn3c(NC4CCCC4)cc(C)nc23)cc1OC	none (no result: Lmaj promast)
O=C1/C(=C/c2ccccc2)Oc2cc(OC(=O)N3CCOCC3)ccc21	Lmaj promast 73.6
Cc1nn(Cc2ccc(Cl)cc2Cl)c(Cl)c1/C=N/NC(=O)CNc1cccc(C(F)(F)F)c1	T cruzi repl 71
COc1ccc(OC)c(/C=N/NC(=O)c2ccc(N(C)S(=O)(=O)c3ccccc3)cc2)c1	Lmaj promast 99.3
O=C1c2ccc3c4c(ccc(c24)C(=O)N1CCCCO)C(=O)N(CCCCO)C3=O	T cruzi repl 68, Lmaj promast 100 (no result: NLRP3 yeast inh)
Cc1ccc(Cc2cnc(N3C(=N)SC(C)C3=O)s2)cc1 (configuration not stated)	Calb FLC 82
COc1cc(/C=N/NC(=O)Cn2cnc3c2c(=O)n(C)c(=O)n3C)ccc1O	none (no result: Lmaj promast)
CCCOc1cccc(C(=O)Nc2ccc(Br)cc2F)c1	none
CCN(CC(=O)NCc1cccs1)C(=O)c1ccc([N+](=O)[O-])o1	T cruzi repl 63 (no result: NALP1 inh, Lmaj promast)
O=[N+]([O-])c1ccc2nc(-[n+]3c(-c4ccccc4)cc(-c4ccccc4)cc3-c3ccccc3)[nH]c2c1	T cruzi repl 58, Lmaj promast 89
Cc1ccc(Cl)cc1NC(=O)C1CCCCC1C(=O)O (configuration not stated)	none
CS(=O)(=O)NN1C(=O)c2ccccc2NC1c1cccc2cccnc12 (configuration not stated)	Calb FLC 80 (no result: NALP1 inh)
COc1ccc(Oc2nc(-c3ccccc3)ncc2S(=O)(=O)c2ccccc2)cc1	none
Cc1ccc(CN(C)C(=O)CN2C(=O)NC(c3ccccc3)(c3ccccc3)C2=O)c(C)c1	none (no result: NALP1 inh, T cruzi repl, Calb FLC, PolyA inhibitor, Lmaj promast)
Cc1cccc(NC(=O)/C(C#N)=C\c2cccnc2)c1	none
O=C1CCC(C(=O)OCC(=O)N2N=C3/C(=C/c4ccccc4)CCCC3C2c2ccccc2)N1 (configuration not stated)	none
CCOC(=O)C1(Cc2ccccc2)CCN(Cc2cccn2-c2cccnc2)CC1	none
CCn1cc(CNC(=O)c2cc(-c3cc(OC)ccc3OC)nc3ccccc23)c(C)n1	Lmaj promast 56
CCOC(=O)c1sc2ncn(/N=C/c3ccc(O)c(OC)c3)c(=O)c2c1C	none
COc1ccc(NC(=O)CCN2C(=O)c3ccc([N+](=O)[O-])cc3C2=O)c(OC)c1	Lmaj promast 90
